Data on two molecules can be found in ChEMBL document CHEMBL4138115, “An evaluation of Minor Groove Binders as anti-fungal and anti-mycobacterial therapeutics” (Eur J Med Chem, 2017).

Molecules are shown by their SMILES. Values after ≈ are worked out from the molar mass of the structure shown.

Data set [1] has as its system Trypanosoma brucei brucei. Put plainly: Antiparasitic activity against Trypanosoma brucei brucei Lister 427 after 48 hrs by Alamar blue assay. It counts as functional, organism-based. The settings on record: Lister 427, 48 h. In outline:
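Bloodstream-form Lister 427 in HMI-9 with 10% heat-inactivated FBS, counted by haemocytometer and seeded at 2 × 10⁴ cells/mL over serial compound dilutions. After 48 h at 37 °C, 5% CO₂, resazurin (0.49 mM solution in PBS) added for a further 24 h. Fluorescence ex 544/em 590 nm; EC50 from curve fit. Duplicates, at least three independent occasions.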
For orientation: Resazurin is reduced to fluorescent resorufin, in cell work by metabolically active cells.

A further data set has as its system Candida albicans. Put plainly: Antifungal activity against Candida albicans ATCC 90028 after 24 hrs by resazurin dye-based two-fold serial dilution assay. The following applies: ATCC 90028, 24 h. Format: functional.
Data set [2] can be described thus: Lipophilicity of the compound assessed as retention time by HPLC method. It counts as physicochemical. The gist of the method:
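Reverse-phase C18 HPLC with water and acetonitrile, each containing 0.1% TFA. Gradient runs from 100% water to 100% acetonitrile over 1 h; lipophilicity reported as retention time in minutes.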

For another data set, the system named is Salmon testes DNA. Put plainly: Binding affinity to wild type salmon sperm DNA assessed as change in melting temperature at 10 uM. Format: nucleic-acid assay. The settings on record: Salmonidae.
Another data set relates to Cryptococcus neoformans. The data set can be described thus: Antifungal activity against Cryptococcus neoformans ATCC 208821 after 24 hrs by resazurin dye-based two-fold serial dilution assay. Format: functional.
Data set [3] in a line: Cytotoxicity against HEK293 cells reduction in cell viability after 20 hrs by resazurin dye based fluorescence assay. The following applies: human. In outline: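 HEK-293 cells at 4000 per well in DMEM with 10% FBS, exposed to two-fold dilutions from 32 to 0.25 (final) for 20 h at 37 °C, 5% CO₂. Resazurin added (100 final) for 3 h more; fluorescence ex 560/em 590 nm. CC50 is the concentration giving 50% cytotoxicity. Duplicates.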

The next data set relates to Trypanosoma congolense. The data set can be described thus: Antiparasitic activity against Trypanosoma congolense IL3000 after 69 hrs by Alamar blue assay. Format: functional, organism-based. The settings on record: IL3000, 69 h. In outline:
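Bloodstream-form IL3000 counted electronically and seeded at 1.25 × 10⁵ trypanosomes/ml into threefold serial compound dilutions. Kept 69 h at 34 °C, 5% CO₂, then resazurin (12.5 mg per 100 mL PBS) added for 3 h. Fluorescence ex 536/em 588 nm gives EC50. Three separate assay runs.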

Data set [4] is described as follows: Selectivity index, ratio of CC50 for cytotoxicity against HEK293 cells to MIC50 for antimycobacterial activity against GFP labelled Mycobacterium tuberculosis H37Rv. Format: toxicity, cell-based. The following applies: human, read-out: Selectivity Index.
The subject of data set [5] is Mycobacterium tuberculosis. The data set can be described thus: Antimycobacterial activity against GFP labelled Mycobacterium tuberculosis H37Rv up to 14 days by fluorescence assay. It counts as functional. The following applies: 336 h. The gist of the method:
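GFP-labelled Mtb H37Rv at 1 × 10^5 CFU/well in 7H9 broth with 10% OADC and 25 kanamycin. Two-fold compound dilutions were tested. Incubated at 37 °C without shaking.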

The test system of a further data set is Staphylococcus aureus. The data set can be described thus: Antibacterial activity against methicillin-resistant Staphylococcus aureus ATCC 43300 after 18 hrs by two-fold serial dilution assay. It counts as functional. The settings on record: ATCC 43300, 18 h. The gist of the method: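 MRSA ATCC 43300 grown overnight in cation-adjusted Mueller Hinton broth at 37 °C, diluted 40-fold, grown 1.5–3 h to mid-log. Inoculated at 5 × 10⁵ CFU/mL into two-fold compound dilutions (final 32–0.25 range). Incubated 18 h at 37 °C without shaking; OD600 read. Inhibition normalised to media-only and untreated-bacteria controls. MIC taken as lowest concentration giving ≥80% inhibition; duplicates (n = 2).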

Turning to `CC(C)CCc1sc(NC(=O)c2cc(NC(=O)c3cc(NC(=N)c4cccc(F)c4)cn3C)cn2C)nc1C(=O)NCCCN(C)C`, the EC50 (usually the concentration that produces a half-maximal response) was determined as 18 µM in data set [1] and 5.5 µM in the data set with Trypanosoma congolense. Also, the MIC80 (usually an inhibitory concentration at the 80% level, which refers to growth in some studies and to a panel of isolates in others) is above 32 µg/mL against Candida albicans and 8 µg/mL (≈ 12.1 µM) against Staphylococcus aureus. The Retention_time in [2] was determined as 26.2 min. In addition, the ΔTm (usually the change in melting temperature against a reference sample) with Salmon testes DNA was 4 °C. In the data set with Cryptococcus neoformans, this molecule returned an MIC70 of 8 µg/mL (≈ 12.1 µM). The CC50 (commonly the concentration giving 50% cytotoxicity) at 20 h in [3] amounted to 18 µg/mL (≈ 27.1 µM). In addition, the selectivity ratio in [4] was 25. The MIC99 (usually the lowest concentration that inhibits either 99% of growth or 99% of the strains tested, depending on the study) in data set [5] turned out to be 3.1 µg/mL (≈ 4.67 µM).

Regarding `CC(C)CCc1sc(NC(=O)c2cc(NC(=O)c3cc(NC(=N)c4ccc(F)cc4)cn3C)cn2C)nc1C(=O)NCCCN(C)C`, the EC50 in data set [1] turned out to be 18 µM; with Trypanosoma congolense, 10 µM. The MIC80 against Candida albicans was above 32 µg/mL; in the data set with Staphylococcus aureus it was 8 µg/mL (≈ 12.1 µM). The Retention_time in data set [2] turned out to be 26.2 min. The ΔTm in the data set on Salmon testes DNA is 9 °C. In the data set with Cryptococcus neoformans, the MIC70 stood at 4 µg/mL (≈ 6.03 µM). Besides, it took 18 µg/mL (≈ 27.1 µM) to reach half-maximal cytotoxicity in data set [3] (CC50 at 20 h). For the same molecule, the selectivity ratio in data set [4] came to 25. The MIC99 in [5] turned out to be 3.1 µg/mL (≈ 4.67 µM).
